Reference: ChEMBL document CHEMBL4219255, “Targeting Transient Receptor Potential Vanilloid 1 (TRPV1) Channel Softly: The Discovery of Passerini Adducts as a Topical Treatment for Inflammatory Skin Disorders” (J Med Chem, 2018)
pIC50: −log10 of the molar value. Active and inactive are the calls of the source. The calls are words filed in the database; no cut-off is given here.

Key:
[1] = molecular target: Transient receptor potential cation channel subfamily V member 1 (Homo sapiens, UniProt Q8NER1); test: Antagonist activity at TRPV1 (unknown origin) expressed in human SH-SY5Y cells assessed as inhibition of capsaicin-induced calcium increase after 25 mins by Fluo-4 NW dye-based fluorescence assay; type: cell-based
Transient receptor potential cation channel subfamily V member 1, sequence (Q8NER1 whole entry): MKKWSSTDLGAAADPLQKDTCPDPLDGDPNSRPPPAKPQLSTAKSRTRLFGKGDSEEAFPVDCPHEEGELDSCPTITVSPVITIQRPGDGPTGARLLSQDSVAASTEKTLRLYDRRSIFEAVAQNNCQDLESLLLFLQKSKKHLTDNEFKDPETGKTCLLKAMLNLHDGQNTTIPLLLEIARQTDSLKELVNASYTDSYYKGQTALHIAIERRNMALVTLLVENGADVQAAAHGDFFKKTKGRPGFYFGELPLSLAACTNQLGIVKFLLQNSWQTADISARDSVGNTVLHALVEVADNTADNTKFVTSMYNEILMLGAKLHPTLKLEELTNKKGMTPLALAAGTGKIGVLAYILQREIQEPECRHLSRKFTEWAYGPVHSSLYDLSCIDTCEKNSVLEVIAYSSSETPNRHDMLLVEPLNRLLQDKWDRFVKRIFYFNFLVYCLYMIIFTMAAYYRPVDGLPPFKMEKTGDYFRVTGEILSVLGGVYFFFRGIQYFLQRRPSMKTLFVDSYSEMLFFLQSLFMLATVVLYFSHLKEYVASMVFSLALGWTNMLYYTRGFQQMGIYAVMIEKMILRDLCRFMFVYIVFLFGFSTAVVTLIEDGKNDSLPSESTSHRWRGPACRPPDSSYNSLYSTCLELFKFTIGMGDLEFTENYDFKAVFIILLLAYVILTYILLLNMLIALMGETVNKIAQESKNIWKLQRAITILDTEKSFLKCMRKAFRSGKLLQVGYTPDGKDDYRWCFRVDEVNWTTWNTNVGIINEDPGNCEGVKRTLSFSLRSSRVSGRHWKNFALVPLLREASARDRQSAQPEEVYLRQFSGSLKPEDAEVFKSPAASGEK

[2] = Drug metabolism in human liver S9 fraction assessed as residual substrate levels at 50 uM up to 60 mins by HPLC-UV analysis; type: ADME, subcellular; details: read-out: Stability
[3] = molecular target: T1, Liver carboxylesterase 1 (CE1) (Homo sapiens, UniProt P23141); test: Drug metabolism assessed as recombinant human CE1-mediated compound hydrolysis by measuring compound half life at 50 uM up to 30 mins by LC-UV analysis; type: ADME
T1 sequence (P23141 whole entry): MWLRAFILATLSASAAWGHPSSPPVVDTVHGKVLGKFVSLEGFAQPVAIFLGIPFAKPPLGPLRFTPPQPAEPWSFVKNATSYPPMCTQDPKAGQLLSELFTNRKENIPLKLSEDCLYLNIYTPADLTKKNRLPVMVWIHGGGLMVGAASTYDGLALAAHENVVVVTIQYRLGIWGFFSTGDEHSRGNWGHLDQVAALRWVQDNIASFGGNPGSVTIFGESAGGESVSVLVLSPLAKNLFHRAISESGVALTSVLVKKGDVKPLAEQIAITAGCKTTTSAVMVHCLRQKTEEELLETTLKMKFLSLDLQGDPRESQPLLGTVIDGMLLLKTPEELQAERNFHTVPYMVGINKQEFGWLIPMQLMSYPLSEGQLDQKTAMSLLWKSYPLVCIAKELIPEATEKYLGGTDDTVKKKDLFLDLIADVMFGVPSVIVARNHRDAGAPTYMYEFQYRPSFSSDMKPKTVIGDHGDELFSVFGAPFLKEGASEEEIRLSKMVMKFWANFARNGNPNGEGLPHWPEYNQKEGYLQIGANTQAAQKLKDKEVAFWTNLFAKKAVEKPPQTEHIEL
Summary of the method: (§1)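 Recombinant human carboxylesterase isoforms 1 and 2 were each incubated with the test ester. Hydrolysis was followed by HPLC-UV, tracking the disappearance of the substrate over incubation time relative to the initial amount. Chromatograms were also checked for peaks of the expected hydrolysis metabolites.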

Cocaine esterase (CE2) = molecular target: T2, Cocaine esterase (CE2) (Homo sapiens, UniProt O00748); test: Drug metabolism assessed as recombinant human CE2-mediated compound hydrolysis by measuring compound half life at 50 uM up to 30 mins by LC-UV analysis; type: ADME; summary of the method: as §1
T2 sequence (O00748 whole entry): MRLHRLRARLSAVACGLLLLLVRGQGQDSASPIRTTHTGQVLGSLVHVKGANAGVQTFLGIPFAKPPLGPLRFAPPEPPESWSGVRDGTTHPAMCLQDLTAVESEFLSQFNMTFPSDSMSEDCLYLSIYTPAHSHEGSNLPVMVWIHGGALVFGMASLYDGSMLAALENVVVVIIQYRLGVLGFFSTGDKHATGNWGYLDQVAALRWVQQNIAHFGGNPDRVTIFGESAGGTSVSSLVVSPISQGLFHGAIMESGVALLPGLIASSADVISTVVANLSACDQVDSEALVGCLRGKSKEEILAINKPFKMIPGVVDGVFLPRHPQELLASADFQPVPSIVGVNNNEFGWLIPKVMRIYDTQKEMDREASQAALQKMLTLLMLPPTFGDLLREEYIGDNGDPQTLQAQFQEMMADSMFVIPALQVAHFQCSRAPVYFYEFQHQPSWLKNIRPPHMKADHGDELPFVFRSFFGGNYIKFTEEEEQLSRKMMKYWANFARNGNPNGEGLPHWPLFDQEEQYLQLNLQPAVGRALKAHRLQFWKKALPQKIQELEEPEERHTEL

Mus musculus [4] = test: (§2) Analgesic activity in CFA-induced thermal hyperalgesia C57BL/6 mouse model assessed as reduction in latency time required to elicit paw withdrawal in response to radiant heat applied to the plantar surface of a hind paw at 10 to 100 ug administered as intraplantar injection treated at 24 hrs post CFA injection measured at 30 mins post dose; type: functional, organism-based
Mus musculus [5] = test: as §2, with “60” for “30”; type: functional, organism-based
Mus musculus [6] = test: Antipruritic activity in C57BL/6 mouse non-histaminergic pruritus model assessed as reduction in chloroquine-induced licking behavior at 100 ug administered as intraplantar injection pretreated for 30 mins followed by chloroquine addition measured 10 to 20 mins post chloroquine instillation; type: functional, organism-based
Mus musculus [7] = test: Toxicity in C57BL/6 mouse assessed as change in body temperature at 10 mg/kg, iv after 120 mins; type: organism-based; details: in vivo, 2 h
[8] = Drug metabolism in human liver microsomes assessed as sulfate conjugate formation at 50 uM in presence of UDPGA after 60 mins by LC-ESI-MS analysis; type: ADME, microsome; details: 1 h
[9] = Drug metabolism in human liver cytosol assessed as glucuronide metabolite formation at 50 uM in presence of UDPGA after 60 mins by LC-ESI-MS analysis; type: ADME, subcellular; details: 1 h
[10] = molecular target: Transient receptor potential cation channel subfamily V member 1 (Rattus norvegicus) (UniProt O35433); test: Modulatory activity against TRPV1 in Wistar rat neonatal dorsal root ganglia assessed as inhibition of capsaicin-evoked action potential at 10 uM by microelectrode array analysis relative to control
Transient receptor potential cation channel subfamily V member 1 (Rattus norvegicus), sequence (O35433 whole entry): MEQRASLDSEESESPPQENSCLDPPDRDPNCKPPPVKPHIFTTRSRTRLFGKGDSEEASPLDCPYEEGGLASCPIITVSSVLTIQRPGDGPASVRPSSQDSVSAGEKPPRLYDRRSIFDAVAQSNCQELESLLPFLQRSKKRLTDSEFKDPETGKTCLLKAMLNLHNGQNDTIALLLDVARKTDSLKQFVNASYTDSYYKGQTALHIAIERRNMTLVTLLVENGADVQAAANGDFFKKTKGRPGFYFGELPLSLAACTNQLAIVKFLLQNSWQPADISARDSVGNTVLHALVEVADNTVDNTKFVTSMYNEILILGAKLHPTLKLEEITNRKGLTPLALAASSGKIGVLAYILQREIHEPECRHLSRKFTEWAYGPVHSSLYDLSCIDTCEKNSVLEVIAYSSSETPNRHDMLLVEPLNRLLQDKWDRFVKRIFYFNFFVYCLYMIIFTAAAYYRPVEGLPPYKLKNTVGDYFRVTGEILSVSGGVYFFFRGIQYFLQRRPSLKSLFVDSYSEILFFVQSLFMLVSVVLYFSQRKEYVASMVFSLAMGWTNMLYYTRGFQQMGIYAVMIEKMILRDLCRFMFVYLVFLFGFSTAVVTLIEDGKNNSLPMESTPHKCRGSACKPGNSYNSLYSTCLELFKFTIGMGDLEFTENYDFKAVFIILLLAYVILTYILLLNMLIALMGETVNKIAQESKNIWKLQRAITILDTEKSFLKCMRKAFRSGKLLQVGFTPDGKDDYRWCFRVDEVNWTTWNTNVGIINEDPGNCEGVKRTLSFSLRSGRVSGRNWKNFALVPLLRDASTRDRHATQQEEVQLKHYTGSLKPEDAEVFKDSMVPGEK
Summary of the method: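 Capsaicin-evoked action potential firing recorded with test agent at 10 µM. Response expressed as the P2/P1 mean spike frequency ratio.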

What does the source list for `CCCCCCCCCCCC(=O)OCC(=O)NCc1cc(OC)c(O)cc1I`?
pIC50 [1]: 6.03; remaining at 1 h, 50 µM [2]: 0%; half-life at 50 µM [3]: 27.2 min; half-life at 50 µM (Cocaine esterase (CE2)): 12.5 min; Activity (Mus musculus [4]): Active; Activity (Mus musculus [5]): Active; Activity (Mus musculus [6]): Active; Activity (Mus musculus [7]): Non-Toxic; Drug metabolism [8]: Metabolite_Notdetected; Drug metabolism [9]: Metabolite_Notdetected; inhibition [10]: 43%
